# Assay outcomes (PubChem)
# MrgX1 PAM = allosterically activates human MrgX1 receptor signaling; MrgX1-HEK293, Fluo-4 calcium flux, FDSS; active compounds read high; B-score at 10 µM; 0.63% of 310,000 active; AID 588675;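 active = plate-corrected calcium response at least 3 library SD above typical, normal starting fluorescence, not activating the receptor alone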;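 also: compound read alongside a low EC10 to EC30 dose of BAM8-22 agonist; peak minus trough fluorescence over baseline measured at the second addition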
# Target sequence (Q96LB2 whole entry, looked up): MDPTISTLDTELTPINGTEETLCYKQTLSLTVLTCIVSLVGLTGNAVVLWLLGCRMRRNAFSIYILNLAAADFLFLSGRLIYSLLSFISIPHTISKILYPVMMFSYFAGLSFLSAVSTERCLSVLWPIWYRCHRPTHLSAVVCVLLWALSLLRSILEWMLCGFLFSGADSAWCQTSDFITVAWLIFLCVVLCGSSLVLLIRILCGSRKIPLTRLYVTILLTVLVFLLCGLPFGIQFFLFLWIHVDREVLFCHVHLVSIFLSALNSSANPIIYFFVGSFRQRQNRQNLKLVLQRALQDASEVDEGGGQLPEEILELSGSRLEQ
# RGS4 pot = potentiators or activators of RGS4. HEK293 M3R/inducible RGS4, carbachol calcium flux Fluo4; active compounds read low. B-score at 10 µM. 0.92% of 310,000 active;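 active = B-score of the integrated calcium signal more than 4 SD below the library mean, with starting fluorescence not abnormally high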;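 also: negative B-score means reduced calcium response which marks RGS4 activation or potentiation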
#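 test system = HEK293 cells with stable M3R and inducible RGS4 | schedule = recording 10 s baseline at 1 Hz, 100 s post-agonist | technique = Fluo4-AM (2 µM) calcium-flux fluorescence, kinetic read | measure = Agonist-evoked peak-minus-minimum fluorescence over baseline, integrated ratio, B score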
# MrgX1 agonist = agonists of human MrgX1 receptor | Q96LB2 | MrgX1-HEK293 cells, Fluo-4 calcium fluorescence, agonist mode; active compounds read high | AID 588627 | B-score at 10 µM | 0.44% of 310,000 active;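 active = calcium response B-score plate-corrected fluorescence ratio at least 3 library SD, with starting fluorescence B-score inside 5 SD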
#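 Test system: Stable human MrgX1 HEK293 cell line | Schedule: Overnight plating before 1 h dye loading | Read-out basis: Baseline-normalised fluorescence change ratio, B-scored | Detection: Kinetic calcium dye fluorescence, Fluo-4 NW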
# RGS4 block = inhibitors of human RGS4; P49798; HEK293 M3R/RGS4 inducible, Fluo-4 calcium flux; active compounds read high; triggered by carbachol at its EC20; B-score at 10 µM; 0.45% of 310,000 active; AID 463165;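 active = B-score, a plate-corrected calcium signal, over three deviations above library mean, with baseline fluorescence within five deviations of library mean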;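 also: RGS4 expression induced by doxycycline in cells with stable M3 receptor; B-score is computed from the integrated fluorescence ratio over baseline after carbachol; higher B-score means a larger calcium signal and so more RGS4 inhibition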
# Target sequence (P49798 whole entry, looked up): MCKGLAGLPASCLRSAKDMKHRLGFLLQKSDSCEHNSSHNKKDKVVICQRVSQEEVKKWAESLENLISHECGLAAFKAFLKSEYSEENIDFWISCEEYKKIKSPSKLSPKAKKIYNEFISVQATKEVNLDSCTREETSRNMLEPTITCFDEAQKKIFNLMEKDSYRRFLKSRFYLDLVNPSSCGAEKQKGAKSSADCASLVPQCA
# MrgX1 antagonist = human MrgX1 receptor antagonism, primary screen. Q96LB2. MRGX1-HEK293 calcium flux, Fluo-4, BAM8-22 antagonism; active compounds read low. B-score at 10 µM. 1.3% of 310,000 active. AID 588676;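 active = calcium-response B-score plate-corrected more than 3 library SD below zero, starting fluorescence within 5 deviations, no agonist response on first addition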;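 also: peak minus trough fluorescence over baseline after final BAM8-22 challenge near maximal dose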
# MrgX1 PAM conf = human MrgX1 positive allosteric modulation, re-confirmation; shares compounds with MrgX1 PAM; MrgX1-HEK293, Fluo-4 calcium fluorescence, FDSS; activation (ratio percentage), % at 10 µM; 13% of 1,200 active; AID 602413;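 active = ratio at least 3 SD above the weak peptide control, stable starting fluorescence, no direct agonism earlier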;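 also: compound followed by low BAM8-22 agonist challenge near EC20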
# HEK293 Ca flux = counter-screen for MrgX1 antagonists: effect in parental HEK293 cells; 2% of 4,000 active; shares compounds with MrgX1 antagonist; fluorescence ratio F(max-min)/F0 at 10 µM; Fluo-4 calcium fluorescence, FDSS;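 active = duplicate-averaged calcium fluorescence ratio at least three times the standard deviation of buffer wells, a nonspecific response in parental cells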
# HEK293 Ca counter = counter-screen for MrgX1 allosteric activators: effect in parental HEK293 cells. AID 624114. fluorescence ratio F(max-min)/F0 at 10 µM. 0.4% of 4,000 active. parental HEK293 calcium flux, Fluo-4 fluorescence ratio; active compounds read high. shares compounds with MrgX1 antagonist;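 active = calcium fluorescence ratio, averaged over duplicates, at least 3 SD of the buffer-well ratio, meaning a nonspecific response in receptor-free cells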;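 also: untransfected parental HEK293 lacking MrgX1 used as counterscreen for MrgX1 allosteric activators; fluorescence change taken during the second addition on a kinetic imager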
# HEK293 Ca cntr2 = counter-screen for MrgX1 activators: effect in parental HEK293 cells | shares compounds with MrgX1 antagonist | Fluo-4 calcium fluorescence (FDSS); active compounds read high | fluorescence ratio F(max-min)/F0 at 10 µM | 8.7% of 4,000 active | AID 624115;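 active = calcium fluorescence ratio at least three times the spread of buffer wells, meaning a non-specific response in parental cells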
# Active calls of the source: *; i = inactive; / = no result shown. The list is not random: actives were taken first. Their share in the collection is about 3.5%.
SMILES,MrgX1 PAM,RGS4 pot,MrgX1 agonist,RGS4 block,MrgX1 antagonist,MrgX1 PAM conf,HEK293 Ca flux,HEK293 Ca counter,HEK293 Ca cntr2
CCN1CCN(c2ncnc3scc(-c4ccc(C)cc4)c23)CC1,i,i,i,i,i,/,/,/,/
COc1cccc(CN2CC(C(=O)N(C)Cc3nc4ccc(F)cc4[nH]3)CCC2=O)c1 (stereo not given),6.95*,i,i,i,i,i,i,i,i
COc1cccc(NC(=O)CSc2nc3c(sc4ccccc43)c(=O)n2CCN(C)C)c1,7.52*,i,i,i,i,i,i,i,i
CCn1c(N)nc2ccccc21,i,i,i,i,i,/,/,/,/
Cc1cccc(NC(=O)c2ccc3c(Cl)c4c(nc3c2)CCCC4)n1,20.1*,i,i,i,i,i,i,i,i
CCN(CC)CCCN(C(=O)c1ccc(Br)cc1)c1nc(-c2ccc(OC)cc2)cs1,i,i,i,i,i,/,/,/,/
N#Cc1cccc(NC(=O)CCNS(=O)(=O)c2ccc3[nH]c(=O)oc3c2)c1,i,i,i,i,i,/,/,/,/
C=C(C)COc1ccc(-c2[nH]ncc2-c2ccc(Br)cc2)c(O)c1,18.6*,i,i,i,i,10.2%*,i,i,i
CN1CCN(c2nc3c(c(=O)n(C)c(=O)n3C)n2Cc2cccc3ccccc23)CC1,i,i,i,i,i,/,/,/,/
O=C(/C=C/c1cccs1)N1CCC2(CC1)Oc1ccc(Cl)cc1C(=O)C21CC(c2ccc(Cl)cc2)=NO1 (stereo not given),i,i,i,i,i,/,/,/,/
Cc1ccc(C(=O)NCC(=O)Nc2ncccc2C)s1,i,i,i,i,i,/,/,/,/
COc1ccc(C(=O)NCc2nnc(SCC(=O)Nc3cc(Cl)ccc3OC)o2)cc1,i,i,i,i,i,/,/,/,/
Cc1ccc2nc(Cl)c(-c3ccccc3)cc2c1,8.27*,i,i,i,i,i,i,i,i
Brc1ccc2c(c1)CNc1c(ncnc1N1CCOCC1)O2,10.5*,i,i,i,i,18.3%*,i,i,i
CCC(C(=O)N1CCN(Cc2ccc3c(c2)OCO3)CC1)n1c(=O)[nH]c2ccccc2c1=O (stereo not given),i,i,i,i,i,/,/,/,/
N=c1sccn1CC(=O)N1N=C(c2ccc(Cl)cc2)CC1c1ccco1 (stereo not given),20.8*,i,i,i,i,i,i,i,i
CCOC(=O)c1ccccc1NC(=O)COC(=O)CCNS(=O)(=O)c1ccccc1,i,i,i,i,i,/,/,/,/
COCCN(C(=S)Nc1cc(C)cc(C)c1)C(C)c1ccco1 (stereo not given),8.25*,i,i,i,i,i,i,i,i
C=CCNc1nc(SCC=C)nc2ccsc12,7.42*,i,i,i,i,i,i,i,i
O=C(O)c1ccccc1C(=O)Nc1cccc([N+](=O)[O-])c1,i,i,i,i,i,/,/,/,/
O=c1oc2ccccc2nc1/C=C(O)/C=C/c1ccc(F)cc1,i,i,i,i,i,/,/,/,/
O=C(/C=C/c1ccc([N+](=O)[O-])s1)N1CCCCC1,i,i,i,i,i,/,/,/,/
CCC1=NN2C(=N)/C(=C\c3ccc(SCc4ccco4)o3)C(=O)N=C2S1,22.1*,i,i,i,i,i,i,i,57*
COc1cc(OC)cc(C(=O)Nc2ccccc2-c2nnn(CC(=O)Nc3cc(C)on3)n2)c1,i,i,i,i,i,/,/,/,/
CC(C)c1ccc(/C=C2\NC(=S)N(Cc3cccnc3)C2=O)cc1,i,i,i,i,i,/,/,/,/
SMILES,MrgX1 PAM,RGS4 pot,MrgX1 agonist,RGS4 block,MrgX1 antagonist,MrgX1 PAM conf,HEK293 Ca flux,HEK293 Ca counter,HEK293 Ca cntr2
Cn1c(N2CCN(C(c3ccccc3)c3ccccc3)CC2)nc2ccccc21,7.51*,-7.09*,i,i,i,i,i,i,i
CCCN(c1ccc(C(=O)OC)cc1)S(=O)(=O)c1ccccc1,9.75*,i,i,i,i,i,i,i,i
CCOC(=O)C1CCN(C(=O)CN2C(=O)c3cccnc3Oc3ccccc32)CC1,8.3*,i,i,i,i,i,i,i,i
COc1cc([N+](=O)[O-])ccc1NC(=O)NNC(=O)c1sccc1C,i,i,i,i,i,/,/,/,/
C=C(C)COc1ccc(-c2[nH]ncc2-c2ccccc2OC)c(O)c1,17.7*,i,i,i,i,i,i,i,i
CCOc1ccccc1OCCC(=O)NNC(=O)Cn1nc(C)cc1C,i,i,i,i,i,/,/,/,/
Cc1nnc2ccc(-c3ccc(NS(=O)(=O)c4ccc(F)cc4F)cc3)nn12,9.66*,i,i,i,i,i,i,i,i
Cc1cc(F)ccc1NC(=O)c1cnccn1,10.5*,i,i,i,i,i,i,i,i
COC(=O)c1sc2nc(C)nc(SCC(=O)N3CCC(C(=O)O)CC3)c2c1C,i,i,i,i,i,/,/,/,/
CCCc1nnc(NC(=O)C2CC(=O)N(C3CCCC3)C2)s1 (stereo not given),i,i,i,i,i,/,/,/,/
CCN(CC(=O)Nc1c(F)cccc1F)C(=O)CCC(=O)c1ccc(C)cc1,i,i,i,i,i,/,/,/,/
CCN(CC)S(=O)(=O)c1ccc(Cl)nc1,9.27*,i,i,i,i,i,i,i,i
Cc1ccc(C(=O)O/N=C(\N)c2nonc2N)cc1,i,i,i,i,i,/,/,/,/
FC(F)Sc1ccc(NC(=S)NC2CCCC2)cc1,6.85*,i,i,i,i,i,i,i,i
